Test results reported in ChEMBL document CHEMBL1124260, “Synthesis and antitumor activity of quaternary ellipticine glycosides, a series of novel and highly active antitumor agents” (1988).

How the values were obtained:
Assay type in all cases: functional
Mus musculus [1] = experiment: Number of survivors out of 6 ip implanted L1210 leukemia mouse tested after 80 days at 2.5 mg/kg; settings: route intraperitoneal
In short: (§1)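 Female BDF1 mice implanted ip with ascitic fluid holding 10^5 L1210 cells. Saline-dissolved drug given ip daily on days 1-5, starting 24 h after implant. Six mice per dose group, followed 80 days. Survivors/total counted at day 80; ILS % from mean survival time vs controls.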

Mus musculus [2] = experiment: Antitumor activity against ip implanted L1210 leukemia in mouse after ip administration of 2.5 mg/kg for 5 days expressed as increase in mean life span; settings: 120 h, route intraperitoneal
In short: (§2)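 Drug was dissolved in 0.9% NaCl, diluted just before use and given ip once daily for 5 consecutive days, starting 24 h after transplant. ILS % = mean survival time of treated vs control mice, observed for 80 days.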

Mus musculus [3] = experiment: Number of survivors out of 6 ip implanted L1210 leukemia mouse tested after 80 days at 60 mg/kg; settings: route intraperitoneal; in short: as §1
Mus musculus [4] = experiment: Antitumor activity against ip implanted L1210 leukemia in mouse after ip administration of 60 mg/kg for 5 days expressed as increase in mean life span; settings: 120 h, route intraperitoneal; in short: as §2

| SMILES | Cures (Mus musculus [1]) | ILS at 2.5 mg/kg (Mus musculus [2]) [%] | Cures (Mus musculus [3]) | ILS at 60 mg/kg (Mus musculus [4]) [%] |
| --- | --- | --- | --- | --- |
| Cc1c2cc[n+]([C@H]3O[C@@H](CO)[C@H](O)[C@@H](O)[C@@H]3O)cc2c(C)c2c1[nH]c1ccc(O)cc12.[Br-] | 0 | 58 |  |  |
| CC(=O)OC1C(C)OC([n+]2ccc3c(C)c4[nH]c5ccc(O)cc5c4c(C)c3c2)C(OC(C)=O)C1OC(C)=O.[Br-] (centres undefined) |  |  | 0 | 89 |
